“And” between values parts separate entries of the source, which are not always exact repeats. Equal values may be shown once.
Assays:
Assay type in all cases: in vivo, human
[1] = system: tumor epichaperome formations (epichaperome/HSP90); assay: 124I-PU-H71 PET/CT tumor imaging in cancer patients
Summary of the method: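 Adults with solid malignancy or lymphoma received 201±12 MBq tracer IV over 1-2 min, no contrast, with SSKI thyroid blockade. PET-CT was done at 3-4 and 20-24 h post-injection, with 45-60 min emission and OSEM reconstruction (decay, attenuation, scatter corrected). The highest-SUV tumor per patient gave SUVpeak (mean voxel SUV in the 1-cm3 sphere of highest uptake, mass-normalized). Tumor:bloodpool and tumor:muscle ratios were compared at 4 vs 24 h by Wilcoxon signed-rank.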

[2] = Whole blood and plasma radioassay of tracer clearance
Summary of the method: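 Tracer was injected IV over 1-2 min and blood drawn through a separate peripheral line at 10, 20 and 30 min and 1-2 or 3-4 h, plus 20-24 h in a subset (n=7). Whole blood and/or plasma were radioassayed by well counter. α and β half-lives came from biexponential fits, summarized as geometric mean. Plasma exposure was expressed as %ID·g·h/mL from 10 min to 4 h.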

[3] = Plasma radioHPLC analysis of tracer metabolism; details: for Relative amount in plasma supernatant, GM: % of total activity of identified radioHPLC peaks
[4] = PET/CT tracer biodistribution in normal organs
Summary of the method: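 Patients received 201±12 MBq tracer IV, with SSKI taken ≥2 h before and daily for two weeks. PET-CT ran skull vertex to proximal thighs at 3-4 and 20-24 h post-injection, with CT for attenuation correction and anatomic localization. Mean SUV was measured in normal organs, including aortic blood pool, humerus, axial skeleton and brain, at 4 and 24 h (n=30).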

[5] = PET-derived urinary and biliary tracer excretion
Summary of the method: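 Serial PET, with bisacodyl 15 mg orally on three nights post-injection: at each time-point, 3D VOIs measured total activity in the urinary bladder and in the hepatobiliary tree plus bowel. Tracer lost by voiding or defecation was tracked from whole-FOV activity on decay-corrected serial scans, normalized to total activity on the initial scan immediately post-injection.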

[6] = Clinical safety monitoring incl. serum TSH; details: microdose tracer 201±12 MBq, <25 μg IV, n=30 patients
Summary of the method: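 Microdose tracer was given IV after seven drops SSKI orally ≥2 h pre-injection, repeated daily for two weeks. Serum TSH was measured <1 week pre-injection as baseline and again 6-12 months post-injection. Toxicity signs and symptoms were checked at each imaging time-point, and patients reported adverse symptoms over the following 30 days.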

[7] = 4 hours post-injection, across patient population
[8] = one table row per patient, PET 4 h post-injection
[9] = one table row per patient, PET 24 h post-injection
[10] = patients, IV bolus, geometric mean

Compound: CC(C)NCCCn1c(Sc2cc3c(cc2I)OCO3)nc2c(N)ncnc21 [^124I-PU-H71]
- Tumor:bloodpool ratio of radiotracer concentrations, average/SD [1, 7]: 3.2± 3.0
- Tumor:bloodpool ratio of radiotracer concentrations, maximum [1, 7]: up to 14.4
- Tumor:bloodpool SUV ratio ([1]; 24 h, person, stage IV pancreatic cancer (Fig. 1)): 19.8
- Tumor:bloodpool ratio of radiotracer concentrations, average/SD ([1]; 24 hours post-injection, across patient population): 3.9 ± 4.4
- 24-hour tumor SUV average/SD ([1]; between patients): 0.9 ± 0.8
- 24-hour tumor SUV coefficient of variation ([1]; between patients): 88.9%
- 24-hour tumor SUV range ([1]; between patients): 0.1-3.8
- Patients in whom PU-H71-avid tumors were detected ([1]; n=26 evaluable patients, PET at 24 h): 58%
- T:B 4 h (tumor:blood pool SUVpeak ratio) [1, 8]: 1.8 and 3.1 and 14.4 and 6.1 and 1.5 and 1.2 and 2.2 and 2.7 and 0.9 and 5.0 and 2.5 and 4.2 and 1.6 and 1.3 and 2.9 and 2.1 and 9.6 and 1.7 and 3.6
- T:M 4 h (tumor:muscle SUV ratio) [1, 8]: 1.8 and 6.0 and 22.0 and 5.1 and 2.1 and 1.2 and 2.8 and 1.9 and 2.4 and 5.3 and 2.0 and 1.0 and 5.4 and 4.0 and 3.3 and 5.2 and 3.0 and 3.8 and 1.5 and 7.7 and 2.7 and 4.9
- Tumor SUV 4 h (SUVpeak) [1, 8]: 1.1 and 1.6 and 11.0 and 2.5 and 0.64 and 0.8 and 0.7 and 0.9 and 3.4 and 1.7 and 3.2 and 2.1 and 1.3 and 1.8 and 2.7 and 1.5 and 2.2 and 1.2
- T:B 24 h (tumor:blood pool SUVpeak ratio) [1, 9]: 1.0 and 5.6 and 13.1 and 1.7 and 4.0 and 0.6 and 3.0 and 1.2 and 3.2 and 0.9 and 5.1 and 2.4 and 19.8 and 0.7 and 1.8 and 1.3 and 3.6 and 5.9 and 2.3 and 7.8 and 4.8
- T:M 24 h (tumor:muscle SUV ratio) [1, 9]: 1.6 and 11.2 and 20.0 and 8.0 and 6.7 and 1.2 and 6.0 and 2.3 and 1.5 and 6.4 and 1.0 and 1.1 and 8.8 and 2.1 and 6.2 and 2.5 and 4.6 ^****** and 1.4 and 3.3 and 5.6 and 5.2 and 17.5 and 1.3 and 5.1
- Tumor SUV 24 h (SUVpeak) [1, 9]: 0.3 and 0.6 and 3.8 and 0.8 and 0.4 and 0.1 and 0.2 and 1.0 and 0.7 and 1.8 and 1.1 and 1.6 and 0.5 and 1.3 and 0.9 and 2.1 and 1.5
- Decrease of tumor SUV between 4 to 24 hours ([1]; overall): 1.0±1.4 SUV units
- Decrease of tumor SUV between 4 to 24 hours, range ([1]; overall): −25.0 to +87.5%
- Decrease of tumor SUV between 4 to 24 hours, mean ± SD ([1]; overall, p=0.00002): 50.7 ± 27.0%
- Increase of tumor:bloodpool SUV ratio between 3 and 24 h ([1]; person, stage IV pancreatic cancer (Fig. 1)): 371%
- Median increase in tumor:bloodpool SUV ratio from 4 to 24 hours ([1]; population): 4.8%
- Median increase in tumor:muscle SUV ratio from 4 to 24 hours ([1]; population): 20.9%
- Range of change in tumor:bloodpool SUV ratio from 4 to 24 hours ([1]; population): −72.1 to +371.4%
- Range of change in tumor:muscle SUV ratio from 4 to 24 hours ([1]; population): −63.2 to +257.1%
- Average increase in tumor:muscle SUV ratio from 4 to 24 hours ([1]; population, p=0.02): 52.0 ± 87.3%
- Average increase in tumor:bloodpool SUV ratio from 4 to 24 hours ([1]; population, p=0.9): 25.7 ± 99.9%
- Plasma AUC coefficient of variation ([2]; between patients): 36.6%
- Plasma radiotracer exposure ([2]; from 10 minutes to 4 hours post-injection): 1.7±0.6 % ID•g•h/mL
- Blood t1/2 α, GM [2, 10]: 7.9 min
- Blood t1/2 β, GM [2, 10]: 6.103 h
- Plasma t1/2 α, GM [2, 10]: 7.0 min
- Plasma t1/2 β, GM [2, 10]: 4.402 h
- Relative amount in plasma supernatant, GM ([3]; 10 min after tracer injection): 69.2%
- Relative amount in plasma supernatant, GM ([3]; 20 min after tracer injection): 51.7%
- Relative amount in plasma supernatant, GM ([3]; 30 min after tracer injection): 44.9%
- Relative amount in plasma supernatant, GM ([3]; 1h after tracer injection): 32.3%
- Relative amount in plasma supernatant, GM ([3]; 4h after tracer injection): 22.7%
- Time by which radiotracer became predominantly radiometabolites ([3]; plasma, p.i.): ≤ 1 h
- Brain uptake ([4]; PET): scant
- 24-hour bloodpool SUV ([4]; average/SD, 24 hours post-injection): 0.2 ±0.1
- Urinary excretion of tracer [5]: 29.5 ±10.9 %ID
- Hepatobiliary excretion of tracer ([5]; bisacodyl given): 45.4 ±15.8 %ID
- Adverse effects [6]: no adverse effects
- Adverse effects ([6]; listed as PUH71 tracer): No signs or symptoms of adverse effects
